# From ChEMBL document CHEMBL3621107, “Ring fusion strategy for synthesis and lead optimization of sulfur-substituted anthra[1,2-c][1,2,5]thiadiazole-6,11-dione derivatives as promising scaffold of antitumor agents” (Eur J Med Chem, 2015)
# Columns and labels:
# M14 = test: Cytotoxicity against human M14 cells assessed as cell growth at 10 uM after 48 hrs by SRB assay relative to control; type: functional; conditions: M14, 48 h, read-out: Activity
# How it was run: (§1)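 First-stage NCI-60 screen by the NCI Developmental Therapeutics Program. Each compound was tested once at a single concentration of 10 μM against the 60-cell-line panel. Growth percentage was reported for each cell line.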
# MDA-MB-435 = test: Cytotoxicity against human MDA-MB-435 cells assessed as cell growth at 10 uM after 48 hrs by SRB assay relative to control; type: functional; conditions: MDA-MB-435, 48 h, read-out: Activity
# How it was run: (§2)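 First-stage NCI DTP one-dose screen against the 60 human tumour cell line panel. Compounds were tested at a single 10 μM level, and results are given as growth percentage.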
# SK-MEL-5 = test: Cytotoxicity against human SK-MEL-5 cells assessed as cell growth at 10 uM after 48 hrs by SRB assay relative to control; type: functional; conditions: SK-MEL-5, 48 h, read-out: Activity; how it was run: as §2
# UACC-257 = test: Cytotoxicity against human UACC257 cells assessed as cell growth at 10 uM after 48 hrs by SRB assay relative to control; type: functional; conditions: UACC-257, 48 h, read-out: Activity
# How it was run: (§3)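 NCI-60 one-dose screen run by NCI DTP: each cell line exposed to a single 10 µM dose, and percentage growth recorded against untreated growth.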
# OVCAR-4 = test: Cytotoxicity against human OVCAR4 cells assessed as cell growth at 10 uM after 48 hrs by SRB assay relative to control; type: functional; conditions: OVCAR-4, 48 h, read-out: Activity; how it was run: as §2
# 786-0 = test: Cytotoxicity against human 786-0 cells assessed as cell growth at 10 uM after 48 hrs by SRB assay relative to control; type: functional; conditions: 786-0, 48 h, read-out: Activity; how it was run: as §1
# ACHN = test: Cytotoxicity against human ACHN cells assessed as cell growth at 10 uM after 48 hrs by SRB assay relative to control; type: functional; conditions: read-out: Activity; how it was run: as §1
# CAKI-1 = test: Cytotoxicity against human Caki1 cells assessed as cell growth at 10 uM after 48 hrs by SRB assay relative to control; type: functional; conditions: CAKI-1, 48 h, read-out: Activity; how it was run: as §1
# PC-3 = test: Cytotoxicity against human PC3 cells assessed as cell growth at 10 uM after 48 hrs by SRB assay relative to control; type: functional; conditions: PC-3, 48 h, read-out: Activity; how it was run: as §2
# MCF7 = test: Cytotoxicity against human MCF7 cells assessed as cell growth at 10 uM after 48 hrs by SRB assay relative to control; type: functional; conditions: MCF7, 48 h, read-out: Activity; how it was run: as §1
# MDA-MB-231 = test: Cytotoxicity against human MDA-MB-231 cells assessed as cell growth at 10 uM after 48 hrs by SRB assay relative to control; type: functional; conditions: MDA-MB-231, 48 h, read-out: Activity; how it was run: as §2
# T47D = test: Cytotoxicity against human T47D cells assessed as cell growth at 10 uM after 48 hrs by SRB assay relative to control; type: functional; conditions: read-out: Activity; how it was run: as §3
# MDA-MB-468 = test: Cytotoxicity against human MDA-MB-468 cells assessed as cell growth at 10 uM after 48 hrs by SRB assay relative to control; type: functional; conditions: MDA-MB-468, 48 h, read-out: Activity; how it was run: as §2
# DU-145 = test: Cytotoxicity against human DU145 cells after 72 hrs by MTT assay; type: functional, cell-based; conditions: for IC50: DU-145, 72 h
# How it was run: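 DU-145 cells grown in RPMI-1640 with 5% heat-inactivated fetal calf serum at 37 °C, 5% CO2. About 2×10^3 cells per well were seeded and incubated for 24 h. Compounds were dissolved in DMSO freshly and diluted into medium (vehicle 0.1% DMSO), then cells were exposed for 72 h. MTT was added for 3 h at 37 °C and absorbance read at 570 nm.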
# CCRF-CEM = test: Cytotoxicity against human CCRF-CEM cells assessed as cell growth at 10 uM after 48 hrs by SRB assay relative to control; type: functional; conditions: read-out: Activity; how it was run: as §1
# RPMI-8226 = test: Cytotoxicity against human RPMI8226 cells assessed as cell growth at 10 uM after 48 hrs by SRB assay relative to control; type: functional; conditions: RPMI-8226, 48 h, read-out: Activity; how it was run: as §2
# A549 = test: Cytotoxicity against human A549 cells assessed as cell growth at 10 uM after 48 hrs by SRB assay relative to control; type: functional; conditions: A549, 48 h, read-out: Activity; how it was run: as §1
# [1] = Cytotoxicity against human EKVX cells assessed as cell growth at 10 uM after 48 hrs by SRB assay relative to control; type: functional; conditions: read-out: Activity; how it was run: as §1
# HOP-62 = test: Cytotoxicity against human HOP62 cells assessed as cell growth at 10 uM after 48 hrs by SRB assay relative to control; type: functional; conditions: HOP-62, 48 h, read-out: Activity; how it was run: as §1
# NCI-H23 = test: Cytotoxicity against human NCI-H23 cells assessed as cell growth at 10 uM after 48 hrs by SRB assay relative to control; type: functional; conditions: NCI-H23, 48 h, read-out: Activity; how it was run: as §2
# NCI-H322M = test: Cytotoxicity against human NCI-H322M cells assessed as cell growth at 10 uM after 48 hrs by SRB assay relative to control; type: functional; conditions: read-out: Activity; how it was run: as §2
# NCI-H522 = test: Cytotoxicity against human NCI-H522 cells assessed as cell growth at 10 uM after 48 hrs by SRB assay relative to control; type: functional; conditions: NCI-H522, 48 h, read-out: Activity; how it was run: as §2
# HCC 2998 = test: Cytotoxicity against human HCC2998 cells assessed as cell growth at 10 uM after 48 hrs by SRB assay relative to control; type: functional; conditions: HCC 2998, 48 h, read-out: Activity; how it was run: as §1
# HCT-15 = test: Cytotoxicity against human HCT15 cells assessed as cell growth at 10 uM after 48 hrs by SRB assay relative to control; type: functional; conditions: HCT-15, 48 h, read-out: Activity; how it was run: as §1
# SF-268 = test: Cytotoxicity against human SF268 cells assessed as cell growth at 10 uM after 48 hrs by SRB assay relative to control; type: functional; conditions: SF-268, 48 h, read-out: Activity; how it was run: as §2
# SF-295 = test: Cytotoxicity against human SF295 cells assessed as cell growth at 10 uM after 48 hrs by SRB assay relative to control; type: functional; conditions: SF-295, 48 h, read-out: Activity; how it was run: as §2
# U-251 = test: Cytotoxicity against human U251 cells assessed as cell growth at 10 uM after 48 hrs by SRB assay relative to control; type: functional; conditions: U-251, 48 h, read-out: Activity; how it was run: as §3
# LOX IMVI = test: Cytotoxicity against human LOXIMVI cells assessed as cell growth at 10 uM after 48 hrs by SRB assay relative to control; type: functional; conditions: read-out: Activity; how it was run: as §1
# A498 = test: Cytotoxicity against human A498 cells assessed as cell growth at 10 uM after 48 hrs by SRB assay relative to control; type: functional; conditions: A498, 48 h, read-out: Activity; how it was run: as §1
# HOP-92 = test: Cytotoxicity against human HOP92 cells assessed as cell growth at 10 uM after 48 hrs by SRB assay relative to control; type: functional; conditions: HOP-92, 48 h, read-out: Activity; how it was run: as §1
SMILES,growth at 10 µM (M14) [%],growth at 10 µM (MDA-MB-435) [%],growth at 10 µM (SK-MEL-5) [%],growth at 10 µM (UACC-257) [%],growth at 10 µM (786-0) [%],growth at 10 µM (ACHN) [%],growth at 10 µM (MCF7) [%],growth at 10 µM (MDA-MB-231) [%],growth at 10 µM (T47D) [%],growth at 10 µM (MDA-MB-468) [%],IC50 (DU-145) [µM],growth at 10 µM (RPMI-8226) [%],growth at 10 µM (A549) [%],growth at 10 µM (HOP-62) [%],growth at 10 µM (NCI-H23) [%],growth at 10 µM (HCC 2998) [%],growth at 10 µM (HCT-15) [%],growth at 10 µM (SF-268) [%],growth at 10 µM (U-251) [%],growth at 10 µM (LOX IMVI) [%],further results
CC(C)Sc1cc2c(c3nsnc13)C(=O)c1ccccc1C2=O,-31.5,-79.3,-99.2,-91.7,12.4,0.8,-68.8,-35.9,-24.4,-78.8,4.53,-38,-8.14,13.2,-42.2,21,15.3,7.06,-23.1,-21.6,growth at 10 µM (OVCAR-4): -100%; growth at 10 µM (CAKI-1): -5.68%; growth at 10 µM (PC-3): -13.4%; Activity (DU-145): Dose-dependent effect; growth at 10 µM (CCRF-CEM): -45%; growth at 10 µM [1]: -6.58%; growth at 10 µM (NCI-H322M): -0.8%; growth at 10 µM (NCI-H522): -59.5%; growth at 10 µM (SF-295): -16.6%
O=C1c2ccccc2C(=O)c2c1ccc1nsnc21,74.5,-87.9,8.52,-83.1,-26,-94.3,-50.7,-17.3,-45.5,-73.2,7.41,-28,104,-100,16.1,-0.74,1.48,16.3,-89.3,-50.6,growth at 10 µM (OVCAR-4): -94.4%; growth at 10 µM (A498): 130%; growth at 10 µM (CAKI-1): 1.97%; growth at 10 µM (CCRF-CEM): -30.8%; growth at 10 µM [1]: 103%; growth at 10 µM (NCI-H322M): 126%; growth at 10 µM (SF-295): 126%
O=C1c2ccccc2C(=O)c2c1cc(SCc1ccc(Cl)cc1)c1nsnc21,126,,89.6,78.7,118,94.3,83,95.2,83.8,83.4,7.51,86.8,101,89.2,82.1,103,97.9,107,94.4,86.7,growth at 10 µM (OVCAR-4): 84.2%; growth at 10 µM (PC-3): 82.9%; growth at 10 µM (NCI-H322M): 94.1%; growth at 10 µM (NCI-H522): 82.6%
O=C1c2ccccc2C(=O)c2c1cc(Sc1ccc(F)cc1F)c1nsnc21,53.8,-85.3,48.5,43.9,3.74,34.9,6.58,-9.73,-28.6,-87,9.12,6.29,112,58.5,9.53,107,45.8,8.47,34.5,-42,growth at 10 µM (A498): 50.8%; growth at 10 µM (CAKI-1): 24%; growth at 10 µM (PC-3): -9.72%; growth at 10 µM [1]: 98.1%; growth at 10 µM (HOP-92): -18.4%; growth at 10 µM (NCI-H522): 61.1%; growth at 10 µM (SF-295): 68.8%
Cc1cccc(C)c1Sc1cc2c(c3nsnc13)C(=O)c1ccccc1C2=O,122,96.8,70.2,86.6,115,83.2,68.6,30.6,66.8,45.9,7.88,55.6,90.2,90,67.4,101,47.5,79.5,53.9,44.6,growth at 10 µM (OVCAR-4): 4%; growth at 10 µM (CAKI-1): 61%; growth at 10 µM (PC-3): 59.9%; growth at 10 µM (CCRF-CEM): 34.8%; growth at 10 µM [1]: 82.4%; growth at 10 µM (NCI-H322M): 83.8%; growth at 10 µM (NCI-H522): 61.4%; growth at 10 µM (SF-295): 91.1%
O=C1c2ccccc2C(=O)c2c1cc(Sc1cc(Cl)ccc1Cl)c1nsnc21,99,106,109,119,67.5,88.5,85.2,82.4,63.4,90.7,> 15,77.2,103,63.2,74.6,109,92.8,83,63.6,73,growth at 10 µM (A498): 87.7%; growth at 10 µM (CAKI-1): 108%; growth at 10 µM (PC-3): 80.6%; growth at 10 µM [1]: 109%; growth at 10 µM (HOP-92): 65.1%; growth at 10 µM (NCI-H522): 91.3%; growth at 10 µM (SF-295): 78.9%
O=C1c2ccccc2C(=O)c2c1cc(Sc1ccccc1Br)c1nsnc21,59.5,-73,46.3,4.75,-6.19,25.5,-6.39,16.9,-33,-79.9,9.58,9.4,95.4,4.88,18,78.4,39.7,-5.11,11.5,-15.3,growth at 10 µM (A498): 24.2%; growth at 10 µM (CAKI-1): 29.7%; growth at 10 µM (PC-3): 4.23%; growth at 10 µM [1]: 77.7%; growth at 10 µM (HOP-92): 37.6%; growth at 10 µM (NCI-H522): 30.8%; growth at 10 µM (SF-295): 100%
